According to ChEMBL document CHEMBL1133118 (J Med Chem, 2000):
pIC50, pKi: −log10 of the molar value.

Tests used:
Adenosine receptor A2a [1] = target: T1, Adenosine receptor A2a (Homo sapiens, UniProt P29274); assay: Displacement of [3H]-SCH- 58261 from human adenosine A2A receptor expressed in CHO cells; range 70-130; type: cell-based
Method in brief: (§1)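 Membranes from CHO cells stably expressing human A2A receptor, grown in DMEM/F12 without nucleosides, resuspended in 50 mM Tris HCl, 10 mM MgCl2, pH 7.4; 50 μg protein/assay. Competition with [3H]SCH 58261 at 6–8 or more compound concentrations, 60 min at 25 °C; nonspecific binding with 50 μM NECA. Filtration on GF/B filters, scintillation counting; n=3-6.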

Adenosine receptor A2b [2] = target: T2, Adenosine receptor A2b (Homo sapiens, UniProt P29275); assay: Displacement of [3H]DPCPX from Adenosine A2b receptor expressed in […]; range 56-89; type: cell-based
T2 sequence (P29275 whole entry): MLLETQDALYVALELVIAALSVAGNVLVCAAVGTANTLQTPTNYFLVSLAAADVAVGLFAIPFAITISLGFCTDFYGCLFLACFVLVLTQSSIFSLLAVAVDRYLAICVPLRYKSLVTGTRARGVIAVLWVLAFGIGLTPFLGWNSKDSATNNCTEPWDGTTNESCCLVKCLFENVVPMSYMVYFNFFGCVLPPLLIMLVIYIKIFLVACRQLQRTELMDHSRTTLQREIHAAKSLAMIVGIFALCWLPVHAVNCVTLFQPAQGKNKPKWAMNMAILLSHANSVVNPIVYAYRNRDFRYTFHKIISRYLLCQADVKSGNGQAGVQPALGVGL

Adenosine receptor A1 [3] = target: T3, Adenosine receptor A1 (Homo sapiens, UniProt P30542); assay: Displacement of [3H]-DPCPX from human adenosine A1 receptor expressed in CHO cells; range 213-281; type: cell-based
T3 sequence (P30542 whole entry): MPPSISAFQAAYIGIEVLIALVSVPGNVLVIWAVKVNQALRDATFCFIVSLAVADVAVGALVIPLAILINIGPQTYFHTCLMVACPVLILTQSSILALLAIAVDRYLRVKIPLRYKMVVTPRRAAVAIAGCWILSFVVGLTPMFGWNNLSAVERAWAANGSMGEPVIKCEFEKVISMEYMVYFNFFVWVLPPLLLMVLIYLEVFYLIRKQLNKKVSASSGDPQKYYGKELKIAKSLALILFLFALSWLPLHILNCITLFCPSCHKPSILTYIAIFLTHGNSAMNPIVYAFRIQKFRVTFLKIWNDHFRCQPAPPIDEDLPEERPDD

[4] = target: Adenosine receptors; A1 & A3 (Homo sapiens) (UniProt P30542+P0DMS8); assay: Ratio of binding affinity of human A1 receptor to that of human A3 receptor; type: protein assay
Method in brief: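 Ki ratio from displacement in CHO membranes, 6–8 concentrations, n=3-6, filtration counting. A1: 1 nM [3H]DPCPX, 50 μg protein, 120 min at 25 °C, nonspecific with 10 μM CHA. A3: 1 nM [3H]MRE3008-F20, 50 μg protein, Tris/10 mM MgCl2 pH 7.4, 120 min at 4 °C, nonspecific with 1 μM MRE3008-F20.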

Adenosine receptor A3 [5] = target: T4, Adenosine receptor A3 (Homo sapiens, UniProt P0DMS8); assay: Inhibition of cAMP accumulation in CHO cells expressing human adenosine A3 receptor; range 3.0-6.9; type: functional, cell-based
T4 sequence (P0DMS8 whole entry): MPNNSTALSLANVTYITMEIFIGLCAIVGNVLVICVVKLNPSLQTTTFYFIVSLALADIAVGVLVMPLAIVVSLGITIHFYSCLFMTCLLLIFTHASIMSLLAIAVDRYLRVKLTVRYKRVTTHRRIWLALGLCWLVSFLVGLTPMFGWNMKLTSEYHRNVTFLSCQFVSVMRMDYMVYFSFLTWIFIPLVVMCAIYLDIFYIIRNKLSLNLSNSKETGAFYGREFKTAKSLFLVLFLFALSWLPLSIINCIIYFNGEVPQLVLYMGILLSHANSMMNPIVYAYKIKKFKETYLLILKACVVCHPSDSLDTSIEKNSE

[6] = target: Adenosine receptors; A2b & A3 (Homo sapiens) (UniProt P29275+P0DMS8); assay: Ratio of binding affinity of human A2B receptor to that of human A3 receptor; type: protein assay
Method in brief: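 Ki ratio, n=3-6, 6–8 concentrations. A2B in HEK-293 membranes (20 μg): 40 nM [3H]DPCPX, 50 mM Tris HCl, 10 mM MgCl2, 1 mM EDTA, 0.1 mM benzamidine pH 7.4, 2 IU/mL adenosine deaminase, 60 min at 25 °C, nonspecific with 100 μM NECA. A3 in CHO membranes (50 μg): 1 nM [3H]MRE3008-F20, 120 min at 4 °C.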

[7] = target: T5, Adenosine receptor A3 (Homo sapiens) (UniProt P0DMS8); conditions: CHO, 1 uM
T5 sequence (whole entry): T4 sequence (P0DMS8 whole entry)

Adenosine receptor A3 [8] = target: T4, Adenosine receptor A3; assay: Displacement of [3H]MRE3008-F20 from human adenosine A3 receptor expressed in CHO cells; range 0.52-0.68; type: cell-based
Adenosine receptor A2a [9] = target: T1, Adenosine receptor A2a; assay: Displacement of [3H]-SCH- 58261 from human adenosine A2A receptor expressed in CHO cells; range 17-24; type: cell-based
Method in brief: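 CHO membranes expressing human A2A receptor (50 μg protein) in 50 mM Tris HCl, 10 mM MgCl2, pH 7.4, competed against [3H]SCH 58261. At least 6–8 test concentrations were used, with 60 min incubation at 25 °C. Nonspecific binding defined by 50 μM NECA; n=3-6.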

Adenosine receptor A3 [10] = target: T4, Adenosine receptor A3; assay: biochemical
Adenosine receptor A1 [11] = target: T3, Adenosine receptor A1; assay: Displacement of [3H]DPCPX from human adenosine A1 receptor expressed in CHO cells; range 123-160; type: cell-based
Adenosine receptor A2b [12] = target: T2, Adenosine receptor A2b; assay: Displacement of [3H]DPCPX from Adenosine A2b receptor expressed in HEK-293 cells; range 44-58
[13] = target: T5, Adenosine receptor A3 (Homo sapiens); assay: Percentage of blockade by 1 uM of the inhibition by 100 nM IB-MECA-inhibited cAMP accumulation in CHO cells expressing human adenosine A3 receptor.; type: functional, cell-based
Method in brief: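 CHO cells stably expressing human A3 receptor; membranes in 50 mM Tris HCl, 10 mM MgCl2, 1 mM EDTA pH 7.4 with 5 μM GTP, 0.5 mM […] and 2.0 IU/mL adenosine deaminase. Preincubated 10 min at 37 °C, then IB-MECA (100 nM) and/or antagonist with 1 mM ATP and 10 μM forskolin for 10 min. Boiled 2 min. cAMP read by [3H]cAMP competition with adrenal binding protein.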

Adenosine receptor A3 [14] = target: T4, Adenosine receptor A3; assay: Displacement of [3H]MRE3008-F20 from human adenosine A3 receptor expressed in CHO cells; range 51-70; type: cell-based
Adenosine receptor A2b [15] = target: T2, Adenosine receptor A2b; assay: Displacement of [3H]DPCPX from Adenosine A2b receptor expressed in […]; range 183-278; type: cell-based
Adenosine receptor A1 [16] = target: T3, Adenosine receptor A1; assay: Displacement of [3H]DPCPX from human adenosine A1 receptor expressed in CHO cells; range 2894-3460; type: cell-based
Adenosine receptor A2b [17] = target: T2, Adenosine receptor A2b; assay: Displacement of [3H]DPCPX from Adenosine A2b receptor expressed in CHO cells; type: cell-based
Adenosine receptor A2a [18] = target: T1, Adenosine receptor A2a; assay: Displacement of [3H]-SCH- 58261 from human adenosine A2A receptor expressed in CHO cells; type: cell-based
Adenosine receptor A3 [19] = target: T4, Adenosine receptor A3; assay: Displacement of [3H]MRE3008-F20 from human adenosine A3 receptor expressed in CHO cells; range 34-76; type: cell-based
Adenosine receptor A3 [20] = target: T4, Adenosine receptor A3; assay: Displacement of [3H]MRE3008-F20 from human adenosine A3 receptor expressed in CHO cells; range 2.13-3.62; type: cell-based
Adenosine receptor A2b [21] = target: T2, Adenosine receptor A2b; assay: Displacement of [3H]DPCPX from Adenosine A2b receptor expressed in HEK-293 cells; range 432-469
Adenosine receptor A2a [22] = target: T1, Adenosine receptor A2a; assay: Displacement of [3H]-SCH- 58261 from human adenosine A2A receptor expressed in CHO cells; range 632-1003; type: cell-based; method in brief: as §1
Adenosine receptor A1 [23] = target: T3, Adenosine receptor A1; assay: Displacement of [3H]DPCPX from human adenosine A1 receptor expressed in CHO cells; range 885-1163; type: cell-based
[24] = target: T5, Adenosine receptor A3 (Homo sapiens); conditions: CHO, 1 uM; remark: listed apart in the source

T1 sequence (P29274 whole entry): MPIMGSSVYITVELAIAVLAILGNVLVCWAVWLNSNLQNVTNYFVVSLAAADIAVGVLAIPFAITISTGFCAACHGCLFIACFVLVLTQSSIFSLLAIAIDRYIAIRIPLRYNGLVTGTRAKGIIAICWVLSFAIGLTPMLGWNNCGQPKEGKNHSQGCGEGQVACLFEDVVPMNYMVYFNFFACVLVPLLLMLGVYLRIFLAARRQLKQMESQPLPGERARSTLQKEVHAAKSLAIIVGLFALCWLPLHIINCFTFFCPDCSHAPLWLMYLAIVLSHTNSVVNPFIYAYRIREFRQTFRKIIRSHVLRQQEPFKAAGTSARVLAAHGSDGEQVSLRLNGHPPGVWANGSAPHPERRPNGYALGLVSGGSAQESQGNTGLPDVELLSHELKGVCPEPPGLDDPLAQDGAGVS

CCCCn1cc2c(nc(NC(=O)Nc3cccc(Cl)c3)n3nc(-c4ccco4)nc23)n1
pKi (Adenosine receptor A2a [1]): 7.02
pKi (Adenosine receptor A2b [2]): 7.15
pKi (Adenosine receptor A1 [3]): 6.61
Ratio [4]: 408
pIC50 (Adenosine receptor A3 [5]): 8.35
Ratio [6]: 116
inhibition [7]: 85%
pKi (Adenosine receptor A3 [8]): 9.22

Nc1nc2n[nH]cc2c2nc(-c3ccco3)nn12
pKi (Adenosine receptor A2a [9]): 7.70
pKi (Adenosine receptor A3 [10]): 6.46
Ratio [4]: 0.4
pKi (Adenosine receptor A1 [11]): 6.85
pKi (Adenosine receptor A2b [12]): 7.29
Ratio [6]: 0.15
inhibition [13]: 24%

O=C(Nc1cccc(Cl)c1)Nc1nc2nn(CCCc3ccccc3)cc2c2nc(-c3ccco3)nn12
pKi (Adenosine receptor A3 [14]): 7.22
Ratio [4]: 25
Ratio [6]: 3.7
pKi (Adenosine receptor A2b [15]): 6.65
inhibition [13]: 39%

O=C(Nc1cccc(Cl)c1)Nc1nc2nn(CCc3cccc4ccccc34)cc2c2nc(-c3ccco3)nn12
pKi (Adenosine receptor A1 [16]): 5.50
pKi (Adenosine receptor A2b [17]): < 5.00
pKi (Adenosine receptor A2a [18]): < 5.00
Ratio [4]: 62
pKi (Adenosine receptor A3 [19]): 7.29
Ratio [6]: > 196
inhibition [13]: 40%

CC(C)(C)n1cc2c(nc(NC(=O)Nc3cccc(Cl)c3)n3nc(-c4ccco4)nc23)n1
pKi (Adenosine receptor A3 [20]): 8.56
pKi (Adenosine receptor A2b [21]): 6.35
Ratio [4]: 365
Ratio [6]: 162
pKi (Adenosine receptor A2a [22]): 6.10
pKi (Adenosine receptor A1 [23]): 5.99
inhibition [24]: 70%
